In ChEMBL document CHEMBL5038593, “Rational Design and Synthesis of Novel Dual PROTACs for Simultaneous Degradation of EGFR and PARP” (J Med Chem, 2021):
One block for each molecule: values may come before it. The source made the active and inactive calls. No cut-off for these calls is given here.

Tests used:
[1] = molecular target: T1, Protein cereblon/Epidermal growth factor receptor (Homo sapiens) (UniProt P00533+Q96SW2); experiment: Protac activity at CRBN/EGFR in human SW1990 cells assessed as induction of EGFR degradation at 1 to 50 uM incubated for 24 hrs by Western blot analysis; format: cell-based; details: dose 1-50 µM
T1 sequence (P00533 25-1210 limits assumed): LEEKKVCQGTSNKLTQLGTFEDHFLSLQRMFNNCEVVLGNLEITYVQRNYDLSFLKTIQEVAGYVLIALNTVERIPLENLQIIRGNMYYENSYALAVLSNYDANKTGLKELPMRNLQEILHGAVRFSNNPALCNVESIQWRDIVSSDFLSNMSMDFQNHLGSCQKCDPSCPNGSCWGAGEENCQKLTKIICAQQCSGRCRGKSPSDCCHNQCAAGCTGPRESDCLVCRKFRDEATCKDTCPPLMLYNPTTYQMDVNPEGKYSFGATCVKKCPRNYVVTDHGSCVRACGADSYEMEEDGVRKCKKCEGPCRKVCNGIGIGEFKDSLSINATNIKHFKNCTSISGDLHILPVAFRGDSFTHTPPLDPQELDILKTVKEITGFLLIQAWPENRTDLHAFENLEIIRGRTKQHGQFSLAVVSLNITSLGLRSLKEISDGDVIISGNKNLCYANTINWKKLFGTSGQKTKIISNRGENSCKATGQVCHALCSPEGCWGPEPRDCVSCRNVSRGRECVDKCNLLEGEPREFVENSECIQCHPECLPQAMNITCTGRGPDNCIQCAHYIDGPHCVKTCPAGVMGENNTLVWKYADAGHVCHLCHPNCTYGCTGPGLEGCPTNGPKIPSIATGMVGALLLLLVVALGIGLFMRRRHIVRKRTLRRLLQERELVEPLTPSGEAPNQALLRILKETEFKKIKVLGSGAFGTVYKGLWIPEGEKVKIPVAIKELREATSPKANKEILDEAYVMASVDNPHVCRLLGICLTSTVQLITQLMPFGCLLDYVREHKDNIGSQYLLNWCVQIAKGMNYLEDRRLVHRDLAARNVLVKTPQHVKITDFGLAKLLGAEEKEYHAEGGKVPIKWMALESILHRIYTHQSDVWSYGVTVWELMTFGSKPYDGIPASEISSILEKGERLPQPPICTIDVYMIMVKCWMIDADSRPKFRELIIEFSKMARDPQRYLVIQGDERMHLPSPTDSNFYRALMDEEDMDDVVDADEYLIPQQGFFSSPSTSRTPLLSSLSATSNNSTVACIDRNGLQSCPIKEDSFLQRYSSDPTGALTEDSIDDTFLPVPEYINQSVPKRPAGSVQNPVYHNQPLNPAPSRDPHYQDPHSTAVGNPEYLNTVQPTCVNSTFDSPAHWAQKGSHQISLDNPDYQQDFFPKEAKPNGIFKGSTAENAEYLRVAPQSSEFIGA
T1 sequence (Q96SW2 whole entry partner): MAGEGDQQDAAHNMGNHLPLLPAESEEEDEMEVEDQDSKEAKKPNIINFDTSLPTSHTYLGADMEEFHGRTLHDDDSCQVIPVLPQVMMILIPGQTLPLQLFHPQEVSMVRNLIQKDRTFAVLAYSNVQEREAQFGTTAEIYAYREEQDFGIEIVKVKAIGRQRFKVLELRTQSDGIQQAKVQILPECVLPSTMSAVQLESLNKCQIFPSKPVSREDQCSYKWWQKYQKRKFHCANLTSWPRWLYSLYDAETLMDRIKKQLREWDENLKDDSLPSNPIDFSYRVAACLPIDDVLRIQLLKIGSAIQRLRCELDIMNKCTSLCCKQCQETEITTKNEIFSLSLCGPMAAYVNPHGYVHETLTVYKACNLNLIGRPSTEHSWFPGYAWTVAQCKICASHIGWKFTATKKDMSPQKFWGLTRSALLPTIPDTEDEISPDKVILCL
Procedure, shortened: (§1)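 SW1990 cells grown in high-glucose DMEM (25 mM glucose) with 10% FBS, 5% CO₂, 37 °C. Seeded and left 24 h, then exposed to DMSO or compound. Cells washed in PBS, lysed in RIPA, and cleared at 13 000 rpm for 15 min. Protein measured by BCA. 20−40 μg run on 10% SDS-PAGE, moved to PVDF, blocked 1 h in 5% milk or BSA, primary antibodies 1:1000 overnight at 4 °C, ECL detection.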

[2] = molecular target: Poly [ADP-ribose] polymerase 1 (Homo sapiens, UniProt P09874); experiment: Binding affinity to human GST-tagged PARP-1 ART domain (788 to 1014 residues) expressed in Escherichia coli BL21 (DE3) assessed as dissociation constant incubated for 30 mins by microscale thermophoresis analysis
Chain of Poly [ADP-ribose] polymerase 1 (P09874 whole entry, the tested form may be a part): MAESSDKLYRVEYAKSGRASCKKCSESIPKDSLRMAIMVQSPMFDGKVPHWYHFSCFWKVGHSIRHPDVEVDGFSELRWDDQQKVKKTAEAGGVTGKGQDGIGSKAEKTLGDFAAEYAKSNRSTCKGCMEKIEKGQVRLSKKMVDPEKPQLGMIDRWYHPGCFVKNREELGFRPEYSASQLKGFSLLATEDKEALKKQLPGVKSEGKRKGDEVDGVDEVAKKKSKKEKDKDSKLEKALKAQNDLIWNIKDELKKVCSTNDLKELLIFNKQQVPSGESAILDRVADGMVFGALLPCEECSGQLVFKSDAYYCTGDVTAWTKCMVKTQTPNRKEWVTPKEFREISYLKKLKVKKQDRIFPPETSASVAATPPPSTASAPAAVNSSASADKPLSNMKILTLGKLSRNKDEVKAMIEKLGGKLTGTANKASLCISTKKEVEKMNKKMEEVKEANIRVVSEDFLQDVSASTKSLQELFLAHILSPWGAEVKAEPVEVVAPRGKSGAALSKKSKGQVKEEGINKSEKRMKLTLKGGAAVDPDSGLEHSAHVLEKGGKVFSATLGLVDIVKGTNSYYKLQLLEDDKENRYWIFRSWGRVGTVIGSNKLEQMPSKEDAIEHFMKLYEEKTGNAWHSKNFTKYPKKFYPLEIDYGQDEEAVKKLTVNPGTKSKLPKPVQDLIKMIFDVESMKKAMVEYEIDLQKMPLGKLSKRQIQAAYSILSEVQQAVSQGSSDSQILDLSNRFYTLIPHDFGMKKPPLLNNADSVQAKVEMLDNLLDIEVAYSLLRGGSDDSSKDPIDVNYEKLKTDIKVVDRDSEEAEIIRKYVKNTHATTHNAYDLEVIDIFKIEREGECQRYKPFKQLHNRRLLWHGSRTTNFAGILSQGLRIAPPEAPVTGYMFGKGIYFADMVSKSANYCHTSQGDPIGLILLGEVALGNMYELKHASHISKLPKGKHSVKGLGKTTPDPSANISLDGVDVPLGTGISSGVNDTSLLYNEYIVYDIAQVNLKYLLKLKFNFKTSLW

[3] = molecular target: T1, Protein cereblon/Epidermal growth factor receptor (Homo sapiens); experiment: Protac activity at CRBN/EGFR in human SW1990 cells assessed as decrease in EGFR expression level at 1 to 50 uM pretreated with proteasome inhibitor MG132 for 4 hr followed by incubation with compound for 24 hrs by Western blot analysis; format: cell-based; details: dose 1-50 µM; procedure, shortened: as §1
[4] = molecular target: Epidermal growth factor receptor (Homo sapiens, UniProt P00533); experiment: biochemical; format: cell-based
[5] = molecular target: T2, Protein cereblon/Poly [ADP-ribose] polymerase 1 (Homo sapiens) (UniProt P09874+Q96SW2); experiment: Protac activity at CRBN/PARP-1 in human SW1990 cells assessed as induction of PARP-1 degradation at 1 to 50 uM incubated for 24 hrs by Western blot analysis; format: cell-based; details: dose 1-50 µM; procedure, shortened: as §1
T2 sequence (P09874 2-1014 limits assumed): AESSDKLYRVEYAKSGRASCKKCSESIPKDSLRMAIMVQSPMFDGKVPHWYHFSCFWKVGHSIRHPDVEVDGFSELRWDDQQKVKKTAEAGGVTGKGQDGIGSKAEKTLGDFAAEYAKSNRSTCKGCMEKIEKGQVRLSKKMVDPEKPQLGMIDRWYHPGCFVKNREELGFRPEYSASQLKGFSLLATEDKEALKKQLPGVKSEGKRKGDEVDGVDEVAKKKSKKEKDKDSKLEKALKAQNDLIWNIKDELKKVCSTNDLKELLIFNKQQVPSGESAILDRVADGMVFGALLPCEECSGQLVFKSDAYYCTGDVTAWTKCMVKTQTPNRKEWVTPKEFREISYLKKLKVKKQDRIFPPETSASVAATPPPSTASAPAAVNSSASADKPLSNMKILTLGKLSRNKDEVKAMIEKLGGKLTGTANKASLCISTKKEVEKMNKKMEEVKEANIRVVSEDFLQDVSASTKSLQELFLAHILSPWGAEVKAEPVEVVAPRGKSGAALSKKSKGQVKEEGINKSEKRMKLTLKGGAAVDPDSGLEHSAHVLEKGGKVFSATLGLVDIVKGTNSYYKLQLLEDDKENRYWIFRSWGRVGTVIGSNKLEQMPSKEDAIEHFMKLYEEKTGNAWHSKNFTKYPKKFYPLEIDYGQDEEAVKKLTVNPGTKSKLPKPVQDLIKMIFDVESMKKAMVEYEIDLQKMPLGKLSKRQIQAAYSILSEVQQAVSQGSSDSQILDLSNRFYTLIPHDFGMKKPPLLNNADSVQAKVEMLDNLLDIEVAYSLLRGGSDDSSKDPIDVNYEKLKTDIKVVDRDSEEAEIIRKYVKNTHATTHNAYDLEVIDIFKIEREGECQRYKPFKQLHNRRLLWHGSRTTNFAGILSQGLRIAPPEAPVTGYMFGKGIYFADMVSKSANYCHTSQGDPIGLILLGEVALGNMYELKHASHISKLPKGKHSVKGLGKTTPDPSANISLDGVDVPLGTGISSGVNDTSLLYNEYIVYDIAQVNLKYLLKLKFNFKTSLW
T2 sequence (Q96SW2 whole entry partner): as the sequence (Q96SW2 whole entry partner) above

[6] = molecular target: T2, Protein cereblon/Poly [ADP-ribose] polymerase 1 (Homo sapiens); experiment: Protac activity at CRBN/PARP-1 in human SW1990 cells assessed as induction of PARP-1 degradation at 5 uM measured after 6 to 48 hrs by Western blot analysis; format: cell-based; details: time 6-48 hrs, TDE = time-dependent effect; procedure, shortened: as §1
[7] = molecular target: T2, Protein cereblon/Poly [ADP-ribose] polymerase 1 (Homo sapiens); experiment: Protac activity at CRBN/PARP-1 in human SW1990 cells assessed as decrease of PARP-1 expression level at 1 to 50 uM pretreated with proteasome inhibitor MG132 for 4 hr followed by incubation with compound for 24 hrs by Western blot analysis; format: cell-based; details: dose 1-50 µM; procedure, shortened: as §1
[8] = molecular target: T1, Protein cereblon/Epidermal growth factor receptor (Homo sapiens); experiment: Protac activity at CRBN/EGFR in human SW1990 cells assessed as induction of EGFR degradation at 5 uM measured after 6 to 48 hrs by Western blot analysis; format: cell-based; details: time 6-48 hrs, TDE = time-dependent effect; procedure, shortened: as §1
[9] = system: NCI-H1299; experiment: cells; format: functional, cell-based; details: Homo sapiens, NCI-H1299, 72 h
[10] = molecular target: T3, von Hippel-Lindau disease tumor suppressor/Epidermal growth factor receptor (Homo sapiens) (UniProt P00533+P40337); experiment: Protac activity at VHL/EGFR in human NCI-H1299 cells assessed as induction of EGFR degradation by measuring reduction in p-EGFR level at 15 uM incubated for 36 hrs by Western blot analysis; format: cell-based
T3 sequence (P00533 25-1210 limits assumed): as the sequence (P00533 25-1210 limits assumed) above
T3 sequence (P40337 whole entry partner): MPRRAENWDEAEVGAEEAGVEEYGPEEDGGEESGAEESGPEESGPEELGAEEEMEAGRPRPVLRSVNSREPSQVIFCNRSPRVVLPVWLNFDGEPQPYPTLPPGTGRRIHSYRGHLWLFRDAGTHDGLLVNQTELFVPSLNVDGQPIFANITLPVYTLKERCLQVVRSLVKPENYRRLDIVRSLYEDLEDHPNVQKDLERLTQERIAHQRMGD
Procedure, shortened: (§2)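 NCI-H1299 cells grown in high-glucose DMEM with 10% FBS at 37 °C, 5% CO₂. Compound given after 24 h seeding. Lysis in RIPA, BCA protein assay, 20−40 μg on 10% SDS-PAGE, PVDF transfer, primary antibodies 1:1000 overnight at 4 °C, ECL. EGFR, p-EGFR and PARP probed.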

[11] = molecular target: T3, von Hippel-Lindau disease tumor suppressor/Epidermal growth factor receptor (Homo sapiens); experiment: Protac activity at VHL/EGFR in human NCI-H1299 cells assessed as induction of EGFR degradation at 4 uM incubated for 6 hrs by Western blot analysis; format: cell-based; procedure, shortened: as §2
[12] = molecular target: T4, von Hippel-Lindau disease tumor suppressor/Poly [ADP-ribose] polymerase 1 (Homo sapiens) (UniProt P09874+P40337); experiment: Protac activity at VHL/PARP-1 in human NCI-H1299 cells assessed as induction of PARP degradation at 0.47 uM incubated for 36 hrs by Western blot analysis relative to control
[13] = molecular target: T3, von Hippel-Lindau disease tumor suppressor/Epidermal growth factor receptor (Homo sapiens); experiment: Protac activity at VHL/EGFR in human NCI-H1299 cells assessed as decrease in EGFR degradation at up to 15 uM pretreated with proteasome inhibitor MG132 for 4 hr followed by incubation with compound for 6 hrs by Western blot analysis; format: cell-based; details: dose microM <=15, time 6.0 hrs; procedure, shortened: as §2
[14] = molecular target: T4, von Hippel-Lindau disease tumor suppressor/Poly [ADP-ribose] polymerase 1 (Homo sapiens); experiment: Protac activity at VHL/PARP-1 in human NCI-H1299 cells assessed as induction of PARP degradation at 4 uM incubated for 6 hrs by Western blot analysis; format: cell-based; procedure, shortened: as §2
[15] = molecular target: T4, von Hippel-Lindau disease tumor suppressor/Poly [ADP-ribose] polymerase 1 (Homo sapiens); experiment: Protac activity at VHL/PARP-1 in human NCI-H1299 cells assessed as decrease of PARP-1 degradation at up to 15 uM pretreated with proteasome inhibitor MG132 for 4 hr followed by incubation with compound for 6 hrs by Western blot analysis; format: cell-based; details: dose microM <=15, time 6.0 hrs; procedure, shortened: as §2
[16] = molecular target: T3, von Hippel-Lindau disease tumor suppressor/Epidermal growth factor receptor (Homo sapiens); experiment: Protac activity at VHL/EGFR in human A-431 cells assessed as induction of EGFR degradation at 0.8 to 20 uM incubated for 36 hrs by Western blot analysis; format: cell-based; details: dose 0.8-20 µM
[17] = molecular target: T4, von Hippel-Lindau disease tumor suppressor/Poly [ADP-ribose] polymerase 1 (Homo sapiens); experiment: Protac activity at VHL/PARP-1 in human A-431 cells assessed as induction of PARP-1 degradation at 0.8 to 20 uM incubated for 36 hrs by Western blot analysis; format: cell-based; details: dose 0.8-20 µM

Compound: COc1cc2ncnc(Nc3ccc(F)c(Cl)c3)c2cc1OCCCC(=O)NC(COCc1cn(CCOCCNc2cccc3c2C(=O)N(C2CCC(=O)NC2=O)C3=O)nn1)C(=O)NCCCC(=O)N1CCN(C(=O)c2cc(Cc3n[nH]c(=O)c4ccccc34)ccc2F)CC1 (centres undefined)
Activity [1]: Active
Activity [5]: Active

Compound: COc1cc2ncnc(Nc3ccc(F)c(Cl)c3)c2cc1OCCCC(=O)NCc1cn(CCOCCNc2cccc3c2C(=O)N(C2CCC(=O)NC2=O)C3=O)nn1 (centres undefined)
Activity [1]: Active

Compound: COc1cc2ncnc(Nc3ccc(F)c(Cl)c3)c2cc1OCCCCCC(=O)NC(COCc1cn(CCOCCOCCNc2cccc3c2C(=O)N(C2CCC(=O)NC2=O)C3=O)nn1)C(=O)NCCCCCC(=O)N1CCN(C(=O)c2cc(Cc3n[nH]c(=O)c4ccccc34)ccc2F)CC1 (centres undefined)
Activity [1]: Active
Activity [5]: Active

Compound: COc1cc2ncnc(Nc3ccc(F)c(Cl)c3)c2cc1OCCCCCC(=O)NC(COCc1cn(CCCC(=O)N[C@H](C(=O)N2C[C@H](O)C[C@H]2C(=O)NCc2ccc(-c3scnc3C)cc2)C(C)(C)C)nn1)C(=O)NCCCCCC(=O)N1CCN(C(=O)c2cc(Cc3n[nH]c(=O)c4ccccc34)ccc2F)CC1 (some centres undefined)
Activity [10]: Active
IC50 [9]: 19.9 µM
Activity [11]: Active
Activity [12]: 50%
Activity [13]: Active
Kd [2]: 12.8 µM
Kd [4]: 5.47 µM
Activity [14]: Active
Activity [15]: Active
Activity [16]: Active
Activity [17]: Active

The next lines start with the values.

Activity [1]: Active
Kd [2]: 7.89 µM
Activity [3]: Active
Kd [4]: 2.74 µM
Activity [5]: Active
Activity [6]: Tde
Activity [7]: Active
Activity [8]: Tde
Compound: COc1cc2ncnc(Nc3ccc(F)c(Cl)c3)c2cc1OCC(=O)NC(Cc1ccc(OCc2cn(CCOCCNc3cccc4c3C(=O)N(C3CCC(=O)NC3=O)C4=O)nn2)cc1)C(=O)N1CCN(C(=O)c2cc(Cc3n[nH]c(=O)c4ccccc34)ccc2F)CC1 (centres undefined)

Activity [1]: Active
Activity [5]: Active
Compound: O=C1CCC(N2C(=O)c3cccc(NCCOCCn4cc(CCC(=O)N5CCN(C(=O)c6cc(Cc7n[nH]c(=O)c8ccccc78)ccc6F)CC5)nn4)c3C2=O)C(=O)N1 (centres undefined)

IC50 [9]: 35.9 µM
Compound: O=C(c1cc(Cc2n[nH]c(=O)c3ccccc23)ccc1F)N1CCN(C(=O)C2CC2)CC1 [OLAPARIB]

Activity [1]: Active
Activity [5]: Active
Compound: COc1cc2ncnc(Nc3ccc(F)c(Cl)c3)c2cc1OCCCC(=O)NC(COCc1cn(CCOCCNc2cccc3c2C(=O)N(C2CCC(=O)NC2=O)C3=O)nn1)C(=O)N1CCN(C(=O)c2cc(Cc3n[nH]c(=O)c4ccccc34)ccc2F)CC1 (centres undefined)
